Calls of active or inactive are those of the source.
Columns and labels:
[1] = Metabolic stability of human liver microsomes assessed as parent compound remaining after 10 mins; format: ADME, microsome; conditions: read-out: Stability
[2] = target: T1, Voltage-dependent N-type calcium channel subunit alpha-1B (Homo sapiens, UniProt Q00975); assay: Inhibition of Cav2.2 (unknown origin) expressed in HEK293 cells assessed as decrease in KCl depolarization-induced Ca2+ influx measured for 5 mins by fluorescence based FDSS assay; format: cell-based
Target sequence in this assay (Q00975 whole entry): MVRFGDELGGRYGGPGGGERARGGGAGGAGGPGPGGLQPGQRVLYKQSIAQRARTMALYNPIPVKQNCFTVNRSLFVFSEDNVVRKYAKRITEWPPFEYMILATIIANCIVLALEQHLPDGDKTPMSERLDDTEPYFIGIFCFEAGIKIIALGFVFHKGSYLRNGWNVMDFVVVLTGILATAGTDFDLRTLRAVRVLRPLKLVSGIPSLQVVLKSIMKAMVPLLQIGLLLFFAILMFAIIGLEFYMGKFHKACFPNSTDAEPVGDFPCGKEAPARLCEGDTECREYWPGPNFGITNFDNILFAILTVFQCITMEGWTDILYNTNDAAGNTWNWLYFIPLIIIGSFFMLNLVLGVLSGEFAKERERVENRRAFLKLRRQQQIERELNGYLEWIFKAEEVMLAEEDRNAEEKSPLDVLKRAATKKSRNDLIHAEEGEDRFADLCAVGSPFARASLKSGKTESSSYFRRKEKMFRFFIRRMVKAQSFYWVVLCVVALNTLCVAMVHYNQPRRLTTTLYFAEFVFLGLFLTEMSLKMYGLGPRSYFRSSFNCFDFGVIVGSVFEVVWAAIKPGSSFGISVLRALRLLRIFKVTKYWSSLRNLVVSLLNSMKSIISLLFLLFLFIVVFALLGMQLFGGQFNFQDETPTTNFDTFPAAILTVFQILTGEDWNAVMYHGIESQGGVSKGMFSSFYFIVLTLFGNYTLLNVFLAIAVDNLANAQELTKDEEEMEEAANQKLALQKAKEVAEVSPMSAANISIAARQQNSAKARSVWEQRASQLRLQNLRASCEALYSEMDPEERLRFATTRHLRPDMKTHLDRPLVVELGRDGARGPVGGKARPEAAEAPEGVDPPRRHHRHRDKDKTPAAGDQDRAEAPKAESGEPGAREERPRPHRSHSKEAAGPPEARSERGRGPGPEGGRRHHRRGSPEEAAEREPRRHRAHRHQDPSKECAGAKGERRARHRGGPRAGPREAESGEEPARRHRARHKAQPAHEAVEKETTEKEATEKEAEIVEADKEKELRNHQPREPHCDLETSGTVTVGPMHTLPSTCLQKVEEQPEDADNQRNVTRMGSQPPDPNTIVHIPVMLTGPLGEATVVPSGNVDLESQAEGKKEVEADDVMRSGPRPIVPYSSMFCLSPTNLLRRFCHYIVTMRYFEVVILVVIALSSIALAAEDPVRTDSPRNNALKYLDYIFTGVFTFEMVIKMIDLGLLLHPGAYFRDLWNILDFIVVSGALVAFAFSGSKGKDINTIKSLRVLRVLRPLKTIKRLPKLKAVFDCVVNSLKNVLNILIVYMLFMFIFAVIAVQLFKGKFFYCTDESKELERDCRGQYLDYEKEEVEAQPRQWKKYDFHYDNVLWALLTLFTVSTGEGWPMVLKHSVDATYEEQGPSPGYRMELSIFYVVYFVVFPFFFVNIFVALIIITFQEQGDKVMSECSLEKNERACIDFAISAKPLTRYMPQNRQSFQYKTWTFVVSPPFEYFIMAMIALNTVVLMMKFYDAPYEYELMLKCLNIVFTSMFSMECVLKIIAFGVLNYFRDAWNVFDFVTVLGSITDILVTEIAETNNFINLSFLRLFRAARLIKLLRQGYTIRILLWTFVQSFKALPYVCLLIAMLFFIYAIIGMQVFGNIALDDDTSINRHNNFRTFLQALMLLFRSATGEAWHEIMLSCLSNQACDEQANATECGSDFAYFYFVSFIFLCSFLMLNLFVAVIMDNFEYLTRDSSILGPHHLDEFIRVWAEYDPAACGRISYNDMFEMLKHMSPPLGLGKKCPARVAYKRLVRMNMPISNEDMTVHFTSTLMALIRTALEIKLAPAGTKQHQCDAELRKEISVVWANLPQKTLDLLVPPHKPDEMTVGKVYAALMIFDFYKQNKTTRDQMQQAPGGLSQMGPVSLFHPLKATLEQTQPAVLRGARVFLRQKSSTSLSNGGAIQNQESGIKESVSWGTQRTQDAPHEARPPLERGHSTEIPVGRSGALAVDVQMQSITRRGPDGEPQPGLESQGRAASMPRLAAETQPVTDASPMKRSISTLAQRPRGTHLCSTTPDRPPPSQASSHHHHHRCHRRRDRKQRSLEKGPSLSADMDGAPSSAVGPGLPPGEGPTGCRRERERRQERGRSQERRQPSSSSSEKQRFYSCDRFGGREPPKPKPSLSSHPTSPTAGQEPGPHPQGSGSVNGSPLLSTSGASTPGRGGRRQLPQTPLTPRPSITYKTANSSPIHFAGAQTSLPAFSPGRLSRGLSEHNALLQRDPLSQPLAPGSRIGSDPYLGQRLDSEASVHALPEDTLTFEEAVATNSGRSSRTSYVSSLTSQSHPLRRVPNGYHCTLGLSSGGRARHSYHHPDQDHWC

[3] = target: T1, Voltage-dependent N-type calcium channel subunit alpha-1B; assay: Inhibition of high frequency stimulation-induced Cav2.2 (unknown origin) expressed in HEK293 cells at -80 mV holding membrane potential by automated patch clamp assay; format: cell-based
Target sequence in this assay (Q00975 whole entry): as above

[4] = target: T1, Voltage-dependent N-type calcium channel subunit alpha-1B; assay: Inhibition of low frequency stimulation-induced Cav2.2 (unknown origin) expressed in HEK293 cells at -80 mV holding membrane potential by automated patch clamp assay; format: cell-based
Target sequence in this assay (Q00975 whole entry): as above

[5] = Metabolic stability of rat liver microsomes assessed as parent compound remaining after 10 mins; format: ADME, microsome; conditions: read-out: Stability
[6] = target: Voltage-gated inwardly rectifying potassium channel KCNH2 (Homo sapiens, UniProt Q12809); assay: Inhibition of human ERG
[7] = Drug uptake in spinal cord of rat model of complete Freund's adjuvant-induced inflammatory pain at 30 mg/kg, po after 1 hr; format: ADME, organism-based; conditions: read-out: Drug uptake
How it was run: (§1)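 In separate studies, drug levels in plasma, brain and spinal cord were measured in rats after a 30 mg/kg p.o. dose, sampled at 1 h or 2 h.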

[8] = Drug uptake in brain of rat model of complete Freund's adjuvant-induced inflammatory pain at 30 mg/kg, po after 1 hr; format: ADME, organism-based; conditions: read-out: Drug uptake; how it was run: as §1
Rattus norvegicus [9] = assay: Antiinflammatory activity in rat model of complete Freund's adjuvant-induced inflammatory pain assessed as reduction in thermal hyperalgesia by measuring radiant heat latency at 30 mg/kg, po measured after 30 mins post dose; format: functional, organism-based
How it was run: (§2)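 CFA rats were confirmed thermally hypersensitive by radiant heat latency (75% cut-off) on test day. They were then dosed p.o. at 2.5 mL/kg with 30 mg/kg in 10% NMP/20% Solutol, or vehicle alone. Paw withdrawal latency to radiant heat was read at 30, 60, 120, 180 and 300 min post-dose. One-way ANOVA with Dunnett's post test.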

[10] = Plasma concentration in rat model of complete Freund's adjuvant-induced inflammatory pain at 30 mg/kg, po after 1 hr; format: ADME, organism-based; how it was run: as §1
[11] = Oral bioavailability in rat at 6 mg/kg; format: ADME, organism-based; conditions: in vivo
How it was run: (§3)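 Rat PK: oral and intravenous dosing of the same compound in 20% hydroxypropyl-β-cyclodextrin, at 10.0/2.0 or 6.0/1.2 mg/kg po/iv.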

[12] = AUClast in rat at 6 mg/kg, po; format: ADME, organism-based; set-up: dose 6 mg/kg, route oral, time 0 - last; conditions: in vivo; how it was run: as §3
[13] = Cmax in rat at 6 mg/kg, po; format: ADME, organism-based; set-up: dose 6 mg/kg, route oral; conditions: in vivo; how it was run: as §3
[14] = Volume of distribution at steady state in rat at 6 mg/kg, po or 1.2 mg/kg, iv; format: ADME, organism-based; conditions: in vivo, read-out: Vdss; how it was run: as §3
Rattus norvegicus [15] = assay: Antiinflammatory activity in rat model of complete Freund's adjuvant-induced inflammatory pain assessed as reduction in thermal hyperalgesia by measuring radiant heat latency at 30 mg/kg, po measured after 180 mins post dose; format: functional, organism-based; how it was run: as §2
[16] = Clearance in rat at 6 mg/kg, po or 1.2 mg/kg, iv; format: ADME, organism-based; conditions: in vivo; how it was run: as §3
L-type calcium channel = L-type calcium channel (Homo sapiens, UniProt O60840+Q01668+Q13698+Q13936); assay: Inhibition of L-type calcium channel (unknown origin) at 1 uM relative to control; format: protein assay
[17] = Half life in rat at 1.2 mg/kg, iv; format: ADME, organism-based; conditions: in vivo; how it was run: as §3
[18] = Plasma concentration in rat model of complete Freund's adjuvant-induced inflammatory painat 30 mg/kg, po after 2 hrs; format: ADME, organism-based; how it was run: as §1
[19] = Cmax in rat at 10 mg/kg, po; format: ADME, organism-based; set-up: dose 10 mg/kg, route oral; conditions: in vivo; how it was run: as §3
[20] = AUClast in rat at 10 mg/kg, po; format: ADME, organism-based; set-up: dose 10 mg/kg, time 0 - last, route oral; conditions: in vivo; how it was run: as §3
[21] = Oral bioavailability in rat at 10 mg/kg; format: ADME, organism-based; conditions: in vivo; how it was run: as §3
[22] = Half life in rat at 2 mg/kg, iv; format: ADME, organism-based; conditions: in vivo; how it was run: as §3
[23] = Drug uptake in brain of rat model of complete Freund's adjuvant-induced inflammatory pain at 30 mg/kg, po after 2 hrs; format: ADME, organism-based; conditions: read-out: Drug uptake; how it was run: as §1
Rattus norvegicus [24] = assay: Antinociceptive activity in Sprague-Dawley rat model of CCI-induced neuropathic pain assessed as reduction in acetone-induced nocifensive response at 30 mg/kg, po measured after 3 hrs relative to control; format: functional
How it was run: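 CCI rats were given 30 mg/kg p.o. in 10% Solutol/20% HP-β-CD, or vehicle. Cold allodynia was scored as brisk hindpaw withdrawal to acetone applied to the affected paw, over five applications, before dosing and hourly for 3 h. Percent inhibition is relative to the time-zero responses. Two-way repeated-measures ANOVA with Bonferroni test.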

[25] = Clearance in rat at 10 mg/kg, po or 2 mg/kg, iv; format: ADME, organism-based; conditions: in vivo; how it was run: as §3
[26] = Volume of distribution at steady state in rat at 10 mg/kg, po or 2 mg/kg, iv; format: ADME, organism-based; conditions: in vivo, read-out: Vdss; how it was run: as §3
[27] = target: T1, Voltage-dependent N-type calcium channel subunit alpha-1B; assay: Inhibition of high frequency stimulation-induced Cav2.2 (unknown origin) expressed in HEK293 cells at 5 uM at -80 mV holding membrane potential by automated patch clamp assay relative to control; format: cell-based
How it was run: (§4)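 Automated whole-cell patch clamp (QPatch-HT) on HEK293 cells stably expressing Cav2.2. Each trial was the 4th train at each drug concentration. 60 μM CdCl2 set the 0% level, and vehicle-treated cells were used to correct for rundown.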
Target sequence in this assay (Q00975 whole entry, looked up): as the sequence (Q00975 whole entry) above

[28] = target: T1, Voltage-dependent N-type calcium channel subunit alpha-1B; assay: Inhibition of low frequency stimulation-induced Cav2.2 (unknown origin) expressed in HEK293 cells at 5 uM at -80 mV holding membrane potential by automated patch clamp assay relative to control; format: cell-based; how it was run: as §4
Target sequence in this assay (Q00975 whole entry, looked up): as the sequence (Q00975 whole entry) above

Voltage-gated inwardly rectifying potassium channel KCNH2, sequence (Q12809 whole entry): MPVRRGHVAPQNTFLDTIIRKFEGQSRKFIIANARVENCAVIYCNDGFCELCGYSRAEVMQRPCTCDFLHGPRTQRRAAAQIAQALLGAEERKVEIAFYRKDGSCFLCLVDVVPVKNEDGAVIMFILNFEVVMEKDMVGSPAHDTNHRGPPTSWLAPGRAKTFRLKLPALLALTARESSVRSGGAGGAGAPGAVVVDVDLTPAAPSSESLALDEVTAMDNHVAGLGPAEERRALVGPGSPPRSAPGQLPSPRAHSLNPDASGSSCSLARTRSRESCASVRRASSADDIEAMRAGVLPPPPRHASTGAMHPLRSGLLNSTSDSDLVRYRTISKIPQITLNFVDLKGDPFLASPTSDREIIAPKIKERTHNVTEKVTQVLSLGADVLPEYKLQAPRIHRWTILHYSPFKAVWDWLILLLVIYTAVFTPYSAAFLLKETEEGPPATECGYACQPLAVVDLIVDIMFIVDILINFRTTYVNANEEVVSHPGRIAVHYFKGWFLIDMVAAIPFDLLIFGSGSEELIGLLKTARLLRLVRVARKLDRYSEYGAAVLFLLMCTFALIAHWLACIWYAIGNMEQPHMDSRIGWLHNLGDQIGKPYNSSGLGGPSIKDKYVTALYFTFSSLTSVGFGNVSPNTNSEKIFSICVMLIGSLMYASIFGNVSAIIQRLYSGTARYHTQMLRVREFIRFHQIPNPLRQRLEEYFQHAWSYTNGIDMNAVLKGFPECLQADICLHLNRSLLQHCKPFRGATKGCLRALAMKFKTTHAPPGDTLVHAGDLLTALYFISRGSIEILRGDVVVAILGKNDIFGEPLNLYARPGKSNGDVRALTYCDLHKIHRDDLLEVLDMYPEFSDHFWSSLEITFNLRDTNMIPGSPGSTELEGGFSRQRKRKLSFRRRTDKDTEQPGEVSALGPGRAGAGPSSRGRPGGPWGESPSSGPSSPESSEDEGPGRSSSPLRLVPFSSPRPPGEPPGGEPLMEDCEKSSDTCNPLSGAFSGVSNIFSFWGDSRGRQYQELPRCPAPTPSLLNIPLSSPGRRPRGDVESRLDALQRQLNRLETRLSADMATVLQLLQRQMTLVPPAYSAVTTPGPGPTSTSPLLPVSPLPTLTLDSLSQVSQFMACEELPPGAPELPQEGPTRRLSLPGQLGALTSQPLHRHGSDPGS

| SMILES | remaining at 10 min [1] | IC50 [2] | IC50 [3] | IC50 [4] | remaining at 10 min [5] | also measured |
| --- | --- | --- | --- | --- | --- | --- |
| COc1ccccc1-n1nc([C@H]2C[C@@H](C)O[C@@H](C)C2)cc1-c1ccc(Cl)cc1 | 64% | 3 nM | 12 nM | 91 nM | 18% |  |
| COc1ccccc1-n1nc(C2CC(C)(C)OC(C)(C)C2)cc1-c1ccnc(Cl)c1 |  |  | 250 nM | 740 nM |  |  |
| COc1ccccc1-n1nc([C@@H]2CCO[C@@H](C(C)C)C2)cc1-c1ccc(Cl)cc1 (relative stereo) | 26% | 20 nM |  |  | 14% |  |
| COc1ccccc1-n1nc(C2CC(C)(C)OC(C)(C)C2)cc1-c1ccc(C#N)cc1 |  | 1 nM | 85 nM | 130 nM |  |  |
| CCOc1ccc(-c2cc(C3CC(C)(C)OC(C)(C)C3)nn2-c2ccccc2OC)cc1 |  | 2 nM | 29 nM | 61 nM |  |  |
| COc1ccccc1-n1nc(C2=CC(C)(C)OC(C)(C)C2)cc1-c1ccc(Cl)cc1 | 96% | 3 nM |  |  | 37% |  |
| COc1ccccc1-n1nc(C2CC(C)(C)OC(C)(C)C2)cc1-c1csc(Cl)c1 |  | 6 nM | 28 nM | 62 nM |  | IC50 [6]: 26000 nM; concentration at 1 h [7]: 1900 nM; concentration at 1 h [8]: 2200 nM; Activity (Rattus norvegicus [9]): Active; concentration at 1 h [10]: 1100 nM; bioavailability [11]: 49%; AUC(0-t) [12]: 2660 ng·h/mL; Cmax [13]: 369 ng/mL; Vd [14]: 10.2 L/kg; Activity (Rattus norvegicus [15]): inactive; clearance [16]: 15.9 mL/min/kg; inhibition at 1 µM (L-type calcium channel): 12%; half-life [17]: 10.2 h |
| COc1ccccc1-n1nc(C2CCOCC2)cc1-c1ccc(Cl)cc1 | 75% | 30 nM |  |  | 8% |  |
| CCN(CC)c1ccccc1-n1nc(C2CC(C)(C)OC(C)(C)C2)cc1-c1ccc(Cl)cc1 |  | 1 nM | 100 nM | 590 nM |  |  |
| COc1ccccc1-n1nc(C2CC(C)(C)OC(C)(C)C2)cc1-c1ccc(Cl)cc1 | 97% | 1 nM | 16 nM | 24 nM | 96% | IC50 [6]: 20000 nM; concentration at 2 h [18]: 700 nM; Cmax [19]: 127 ng/mL; AUC(0-t) [20]: 1500 ng·h/mL; Activity (Rattus norvegicus [9]): Active; bioavailability [21]: 36%; half-life [22]: 15.4 h; concentration at 2 h [23]: 1200 nM; inhibition in vivo at 30 mg/kg (Rattus norvegicus [24]): 51%; Activity (Rattus norvegicus [15]): inactive; clearance [25]: 37 mL/min/kg; Vd [26]: 33.3 L/kg; inhibition at 1 µM (L-type calcium channel): 0% |
| COc1ccccc1-n1nc(C2C[C@H](C)O[C@@H](C)C2)cc1-c1ccc(Cl)cc1 (relative stereo) | 40% | 2 nM |  |  | 14% |  |
| COc1ccccc1-n1nc(C2CC(C)(C)OC(C)(C)C2)cc1-c1ccc(C)nc1 |  | 6 nM |  |  |  |  |
| CC1(C)CC(c2cc(-c3ccc(Cl)cc3)n(-c3ccncc3)n2)CC(C)(C)O1 |  | 7 nM |  |  |  |  |
| CCOc1ccc(-c2cc(C3CC(C)(C)OC(C)(C)C3)nn2-c2ccccc2OC)cn1 |  | 5 nM | 44 nM | 200 nM |  |  |
| COc1ccccc1-n1nc([C@@H]2CCO[C@H](C(C)C)C2)cc1-c1ccc(Cl)cc1 (relative stereo) | 66% | 7 nM |  |  | 21% |  |
| COCCCc1cc(-c2ccc(Cl)cc2)n(-c2ccccc2OC)n1 | 58% |  |  |  | 4% | inhibition [27]: 50%; inhibition [28]: 50% |
| COc1ccccc1-n1nc(C2CCOC(C)(C)C2)cc1-c1ccc(Cl)cc1 (stereo not given) | 98% | 2 nM | 55 nM | 150 nM | 21% |  |
| CC1(C)CC(c2cc(-c3ccc(Cl)cc3)n(-c3ccccn3)n2)CC(C)(C)O1 |  | 12 nM |  |  |  |  |

— ChEMBL document CHEMBL4257570, “Discovery and optimization of a novel series of pyrazolyltetrahydropyran N-type calcium channel (Cav 2.2) blockers for the treatment of pain” (Bioorg Med Chem Lett, 2018)
